# BasE inh: BasE siderophore enzyme inhibitors, primary screen, biochemical, Acinetobacter baumannii ATCC 17978, fluorescence polarization; purified BasE, fluorescence polarization binding displacement; inhibition, % (test concentration not listed); actives 0.1% (n = 84,000); AID 485350, 2010; in the data active means inhibition above about 25%, passing the limit was not always enough;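 further: 0% = negative plate control signal and 100% = positive plate control signal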
# KSHV LANA nucl: inhibitors of KSHV LANA-nucleosome binding, primary screen, biochemical, fluorescence polarization, FITC-LANA1-23, chicken nucleosomes | AID 720717, 2013 | FITC-LANA1-23 / chicken nucleosome fluorescence polarization; hits give low values | z-score (test concentration not listed) | actives 0.3% (n = 51,000);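 active means both repeat wells score below -2 in polarization z-score versus plate sample wells, excluding overly bright wells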
#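 test system = FITC-LANA peptide and chicken nucleosomes | amount = 240 nM purified chicken nucleosomes (480 nM peptide binding sites), final | reagent = 50 nM FITC-LANA1-23 probe | medium = TEN-BT buffer, pH 7.5 | doses = single compound addition by pin transfer, 100 nL per well | timing = 10–45 min, room temperature | detection = fluorescence polarization | repeats = duplicate plates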
# * = called active by the depositor; x = no result given; ! = repeats disagree. In the library only some 0.3% were active in any assay of this set; here they are far more common.
SMILES,BasE inh,KSHV LANA nucl
O=c1cc(-c2ccc(O)c(O)c2)oc2cc(O)cc(O)c12,2,-0.2
CC(=O)Nc1ccc(N/C(C)=C/C(=O)c2cccnc2)cc1,39*,-0.39
CN(C)c1ccc(C2=CC=CC(=C3C=CC(=[N+](C)C)C=C3)O2)cc1,8,x
Cn1nc(-c2ccc(F)cc2)nc2c(=O)n(C)c(=O)nc1-2,36,-4.8*
CC(=O)[C@]1(O)Cc2c(O)c3c(c(O)c2[C@@H](O[C@H]2C[C@H](N)[C@H](O)[C@H](C)O2)C1)C(=O)c1ccccc1C3=O,x,-10*!
CCN(CC(=O)NCc1ccc(Cl)cc1)Cc1nnc(-c2ccc(F)cc2)o1,0,x
O=C(Nc1cccc(-c2nn[nH]n2)c1)c1ccc(Br)o1,3,-2.1*
CN(CC1COc2ccccc2O1)C(=O)NC12CC3CC(CC(C3)C1)C2 (stereo not given),30*,x
O=C1CC2(CCCc3ccccc32)C(=O)N1CN1CCCCC1 (stereo not given),x,-0.75
O=c1c2ccccc2ncn1CCOc1ccc(Br)cc1,1,x
O=C(/C=C/c1ccc(O)c(O)c1)O[C@@H]1C[C@](O)(C(=O)O)C[C@@H](O)[C@H]1O,32*!,0.071
O=C1C=CC(=O)c2c(Cl)ccc(Cl)c21,80*,-0.036
CC(C)(C)OC(=O)N1CC=C2C(C1)C(c1cccc(F)c1)C(C#N)=C(N)C2(C#N)C#N (stereo not given),-12,1.8
CN(C)C(=O)c1cnc(Cl)c2ccccc12,x,0.41
COc1cccc(=O)c2c(C)oc(C)c12,12,-4.4*
Cn1c(-c2oc3nc(-c4ccccc4)cc(-c4ccco4)c3c2N)n[nH]c1=S,3,-2.3*
c1cnc2c(c1)NC1(CCCCC1)N2,29,-3.6*
COc1ccc(-c2csc(/C(C#N)=C(\O)CSc3nnc(-c4ccccc4F)n3C3CC3)n2)cc1OC,-2,x
Cc1ccc(NC(=O)CNC(=O)c2ccc(Br)o2)c(C)c1,-3,2.7
O=C1CCCC2=C1C(c1cccc(Br)c1)Nc1ccccc1N2 (stereo not given),-2,x
O=C(O)c1ccc(-n2cnc3ccccc32)cc1,29,x
COc1ccccc1C1C=C(c2cccnc2)Nc2nc3ccccc3n21 (stereo not given),29,-4.8*
CCN(CC)Cc1c(O)ccc2c1O/C(=C\c1ccccc1Cl)C2=O,1,-3*
COC(=O)c1cnn(-c2c(Cl)cccc2Cl)c1C=C(C#N)C#N,3,-0.88
NC(=O)COC(=O)c1cccc(S(=O)(=O)N2CCc3ccccc32)c1,-1,x
SMILES,BasE inh,KSHV LANA nucl
CN1CC=C2C(C#N)=C(N)C(C#N)(C#N)C(CCc3ccccc3)C2C1 (stereo not given),22,-2.9*
CC(C)c1ccc(C2=CC(=O)C=CC2=O)cc1,2,0.66
Cc1noc(NS(=O)(=O)c2ccc(NC3OC(=O)c4ccccc43)cc2)c1C (stereo not given),-1,x
COc1ccc(Cn2c(=O)c3cccnc3n(CC(=O)Nc3ccccc3OC)c2=O)cc1,1,-0.83
Cc1c(C(=O)N2CCN(C)CC2)oc2c1C1(CCC2)SCCS1,2,0.3
Cn1cccc1/C=C1/SC(=S)N(c2ccc(C(=O)O)cc2)C1=O,-37,-0.2
O=C(NCC(O)c1ccccc1)Nc1ccc2c(c1)CCO2 (stereo not given),-1,-0.49
CCNC(=S)N1CCN(S(=O)(=O)c2ccc(C)cc2)CC1,-3,x
Cc1cc(C(=O)NCc2ccc(Cl)cc2)on1,0,-1.3
Cc1cccc(OCC(N)=O)c1,22,x
CC(C)C1Nc2ccc(C(=O)NCc3ccccc3)cc2NC1=O (stereo not given),1,0.37
CSC1=N/C(=C\c2ccccc2)C(=O)S1,2,-0.56
COc1ccc(CSC2=C(C#N)C(=O)NC3(CCCCC3)S2)cc1,39*,x
Cc1ccc(CCNC(=O)c2ccc3nc(-c4ccco4)c(-c4ccco4)nc3c2)cc1,0,-0.77
CC(=O)N/N=C/c1ccccc1,3,0.031
CCCCSC1=C(C#N)C(=O)NC(c2ccc(OC)cc2)S1 (stereo not given),4,-0.36
COc1ccc(SCC(=O)c2cn(CCC#N)c3ccccc23)cc1,-3,x
CN1CC=C2C(C#N)=C(N)C(C#N)(C#N)C(Cc3ccccc3)C2C1 (stereo not given),19,-1.8
Cc1cc(S(=O)(=O)N2CCOCC2)ccc1OCC(=O)Nc1ccc2c(c1)OCO2,1,0.0035
N#CCCN(/N=C/c1ccccc1)C1=NS(=O)(=O)c2ccccc21,3,x
O=C(O)c1cc(-c2ccc(O)c(O)c2)nc2n[nH]c(-c3ccc(F)cc3)c12,41*,-0.27
Brc1ccc(OCCn2cnc3ccccc32)cc1,39*,0.37
COc1ccc(C(C)=NNC(=O)C(C)Nc2ccc(C)cc2)cc1 (stereo not given),0,-0.14
CCN1/C(=C(\C#N)c2nc(C#N)c(C#N)nc2N2CCOCC2)Nc2ccccc21,1,-3.2*
CN(C(=O)CSc1nnc(-c2ccccc2)o1)C1CCS(=O)(=O)C1 (stereo not given),2,x
SMILES,BasE inh,KSHV LANA nucl
CCOC(=O)c1c(C)[nH]c(C)c1C(=O)CSc1nnc(C(F)(F)F)n1N,1,x
C/C(=N\NC(=S)NC1CCCCC1)c1ccc(S(=O)(=O)NCc2ccco2)cc1,-1,x
CC(=O)N1N=C(c2cccc(I)c2)OC1c1ccncc1 (stereo not given),59*,-0.15
Cc1nc(Sc2nnc3sc4ccccc4n23)c2c3c(sc2n1)CCC3,-4,x
O=C(c1csc(-c2ccccc2)n1)N(Cc1ccccn1)Cc1ccccn1,x,-2*
CCSC1=NC2(CCCCC2)Nc2ccccc21,0,x
CCN1C(=O)CN(c2ccccc2)C1=S,-3,-2.8
C1COCCNCCOCCN1,-2,-2.6*
CC(C)c1nc2ccc(N)cc2s1,3,0.51
O=C1c2ccccc2C(=O)N1Cc1cc(=O)n2ccsc2n1,2,x
CCOC(=O)c1cc(-c2ccc(S(=O)(=O)N3CCCCC3C)s2)on1 (stereo not given),1,-0.36
O=c1c(O)c(-c2ccc(O)c(O)c2)oc2cc(O)cc(O)c12,29*!,0.82
CN1CCN(c2nc(C#N)c(C#N)nc2C(C#N)=C2Nc3ccccc3N2)CC1,1,-1.6
O=C1NC(=O)/C(=C\c2cn(Cc3ccccc3F)c3ccccc23)N1,2,x
Nc1ccnn1CC1CCCCC1,2,x
CCCNC(=O)CSc1nnc2n(-c3ccccc3)c(=O)c3ccccc3n12,1,x
Cc1cccc(N2C(=O)c3cccc4c(N5CCNCC5)ccc(c34)C2=O)c1,15,-0.45
O=C(O)CC12CC3CC(C1)CC(CC(=O)O)(C3)C2,0,x
COC(=O)c1sc2nc(-c3ccco3)cc(C(F)(F)F)c2c1N,3,-1.1
CN(C)c1ccc2nc3ccc(=[N+](C)C)cc-3sc2c1,x,-2.4*
Cc1ccc(C)n1-c1ccc(C(=O)O)cc1O,47*,-0.18
CCN1CC=C2C(C#N)=C(N)C(C#N)(C#N)C(C)C2C1 (stereo not given),6,-2.5*
C=CCNC(=O)c1ccc2c(c1)NC(=O)C(C)N2 (stereo not given),-1,0.092
